Laboratory results from ChEMBL document CHEMBL1140385, “Synthesis and antibacterial activity of 3-substituted-6-(3-ethyl-4-methylanilino)uracils” (J Med Chem, 2005).
Converted amounts (≈) assume the structure as drawn.

Experiments:
Enterococcus faecium [1] = assay: In vitro minimum inhibitory concentration against Vancomycin resistant Enterococci faecium upon incubation at 37 degree C for 16 to 24 hr by dissolving in DMSO (1%); assay type: functional
Method in brief: (§1)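 Broth microdilution (modified NCCLS M7-A4). Enterococci grown to log phase in brain-heart infusion broth, seeded at (3-7) × 10⁵ CFU/mL. Compounds 2-fold diluted from DMSO stocks, 20 to 1.25 µg/mL, final 1% DMSO, in duplicate. Incubated 37 °C, 16-24 h, with shaking. OD600 read.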

Enterococcus faecalis = assay: In vitro minimum inhibitory concentration against Enterococcus faecalis upon incubation at 37 degree C for 16 to 24 hr by dissolving in DMSO (1%); assay type: functional
Method in brief: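 Log-phase E. faecalis was grown in brain-heart infusion broth and seeded at (3-7) × 10^5 CFU/mL. Duplicate 2-fold dilutions ran from 20 to 1.25 µg/mL, final 1% DMSO. After 16-24 h at 37 °C with shaking, OD600 was read.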

Staphylococcus aureus [2] = assay: In vitro minimum inhibitory concentration against Methicillin-resistant Staphylococcus aureus upon incubation at 37 degree C for 16 to 24 hr by dissolving in DMSO (1%); assay type: functional
Method in brief: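 Broth microdilution (modified NCCLS M7-A4). Staphylococci grown to log phase in Luria broth, seeded at (3-7) × 10⁵ CFU/mL. Compounds 2-fold diluted from DMSO stocks, 20 to 1.25 µg/mL, final 1% DMSO, in duplicate. Incubated 37 °C, 16-24 h, with shaking. OD600 read.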

Enterococcus faecium [3] = assay: In vitro minimum inhibitory concentration against Enterococcus fecium upon incubation at 37 degree C for 16 to 24 hr by dissolving in DMSO (1%); assay type: functional; method in brief: as §1
Staphylococcus aureus [4] = assay: In vitro minimum inhibitory concentration against Staphylococcus aureus (Smith) upon incubation at 37 degree C for 16 to 24 hr by dissolving in DMSO (1%); assay type: functional
Staphylococcus aureus [5] = assay: In vitro minimum inhibitory concentration against Staphylococcus aureus upon incubation at 37 degree C for 16 to 24 hr by dissolving in DMSO (1%); assay type: functional
Staphylococcus aureus [6] = assay: Serum effect on MIC against Staphylococcus aureus (Smith) as ratio of MIC value in presence and absence of 50% fetal calf serum; assay type: functional
Method in brief: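 Broth microdilution MIC was repeated with 50% fetal calf serum added to the growth medium (LB for S. aureus, brain-heart infusion broth for E. faecalis). The inoculum was (3-7) × 10^5 CFU/mL in 1% DMSO, incubated at 37 °C for 16-24 h, and read by OD600. The serum effect is the MIC with serum relative to the MIC without serum.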

Bacillus subtilis = assay: In vitro minimum inhibitory concentration against Bacillus subtilis upon incubation at 37 degree C for 16 to 24 h; assay type: functional
[7] = target: DNA polymerase III PolC-type (Bacillus subtilis (strain 168), UniProt P13267); assay: Inhibitory concentration against Bacillus subtilis DNA polymerase IIIC using [3H]dTMP 250 pM (30 degree C for 10 min)
Chain of DNA polymerase III PolC-type (P13267 whole entry, the tested form may be a part): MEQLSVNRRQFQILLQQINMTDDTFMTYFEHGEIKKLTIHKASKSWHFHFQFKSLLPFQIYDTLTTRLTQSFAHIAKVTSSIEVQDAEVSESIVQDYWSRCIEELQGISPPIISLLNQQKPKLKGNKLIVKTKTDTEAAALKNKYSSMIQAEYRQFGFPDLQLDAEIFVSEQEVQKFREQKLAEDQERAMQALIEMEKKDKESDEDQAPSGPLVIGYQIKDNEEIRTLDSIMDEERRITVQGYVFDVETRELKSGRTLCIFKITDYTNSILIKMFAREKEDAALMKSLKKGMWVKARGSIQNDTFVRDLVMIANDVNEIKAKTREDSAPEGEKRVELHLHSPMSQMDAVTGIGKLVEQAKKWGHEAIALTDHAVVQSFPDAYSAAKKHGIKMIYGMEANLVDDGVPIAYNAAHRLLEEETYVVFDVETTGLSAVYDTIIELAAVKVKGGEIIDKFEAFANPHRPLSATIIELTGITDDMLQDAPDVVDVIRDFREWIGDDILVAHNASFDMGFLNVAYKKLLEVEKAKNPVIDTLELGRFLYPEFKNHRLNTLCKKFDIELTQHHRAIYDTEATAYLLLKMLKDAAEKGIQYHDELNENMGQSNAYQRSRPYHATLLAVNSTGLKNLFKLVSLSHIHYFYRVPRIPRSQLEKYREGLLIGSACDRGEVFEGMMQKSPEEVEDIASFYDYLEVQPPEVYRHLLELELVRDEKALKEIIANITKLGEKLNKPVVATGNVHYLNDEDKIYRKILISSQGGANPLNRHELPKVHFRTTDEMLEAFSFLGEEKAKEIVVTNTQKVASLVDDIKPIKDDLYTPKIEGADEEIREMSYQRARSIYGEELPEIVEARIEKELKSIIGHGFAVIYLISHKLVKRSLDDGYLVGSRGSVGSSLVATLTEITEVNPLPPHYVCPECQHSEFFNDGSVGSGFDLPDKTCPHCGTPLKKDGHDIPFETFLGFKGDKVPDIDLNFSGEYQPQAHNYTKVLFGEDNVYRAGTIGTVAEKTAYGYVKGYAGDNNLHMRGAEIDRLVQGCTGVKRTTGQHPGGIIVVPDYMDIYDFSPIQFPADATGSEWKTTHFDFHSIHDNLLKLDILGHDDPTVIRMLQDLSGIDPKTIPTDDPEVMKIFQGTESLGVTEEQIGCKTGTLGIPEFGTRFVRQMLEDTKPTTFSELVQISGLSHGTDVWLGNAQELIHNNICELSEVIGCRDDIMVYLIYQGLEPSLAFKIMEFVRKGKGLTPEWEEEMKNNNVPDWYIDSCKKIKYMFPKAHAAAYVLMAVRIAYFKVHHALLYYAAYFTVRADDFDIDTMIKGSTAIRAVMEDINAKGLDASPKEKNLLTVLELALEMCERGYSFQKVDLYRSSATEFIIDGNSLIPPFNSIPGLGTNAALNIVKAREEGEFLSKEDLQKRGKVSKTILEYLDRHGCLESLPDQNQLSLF
Method in brief: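 Homogeneous recombinant B. subtilis pol IIIC, 0.025-0.06 units, acted on activated calf thymus DNA with Mg2+, DTT, glycerol, dATP, dCTP, dTTP and [3H]dTTP, without dGTP. Compounds were serially diluted from DMSO. Reactions ran 10 min at 30 °C, were stopped with TCA-pyrophosphate, and the filter-collected precipitate was scintillation counted. Apparent Ki was read directly from this truncated assay; average standard deviation ±44%.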

SMILES	MIC (Enterococcus faecium [1]) [µg/mL]	MIC (Enterococcus faecalis) [µg/mL]	MIC (Staphylococcus aureus [2]) [µg/mL]	MIC (Enterococcus faecium [3]) [µg/mL]	MIC (Staphylococcus aureus [4]) [µg/mL]	MIC (Staphylococcus aureus [5]) [µg/mL]	MIC+/MIC- (Staphylococcus aureus [6])	MIC (Bacillus subtilis) [µg/mL]	Ki [7] [nM]
CCc1cc(Nc2cc(=O)n(CC(C)=O)c(=O)[nH]2)ccc1C	20 (≈ 66.4 µM)	20 (≈ 66.4 µM)	10 (≈ 33.2 µM)	10 (≈ 33.2 µM)	10 (≈ 33.2 µM)				
CCc1cc(Nc2cc(=O)n(CCCCNS(=O)(=O)c3cccs3)c(=O)[nH]2)ccc1C	5 (≈ 10.8 µM)	5 (≈ 10.8 µM)		2.5 (≈ 5.4 µM)		> 20	13.7		
CCc1cc(Nc2cc(=O)n(CCCCCN)c(=O)[nH]2)ccc1C.Cl	> 20	> 20	10	20	10	5		< 1.25	185
CCc1cc(Nc2cc(=O)n(CCCCCN3CC=C(c4ccc(F)cc4)CC3)c(=O)[nH]2)ccc1C	5 (≈ 10.2 µM)	7.5 (≈ 15.3 µM)	7.5 (≈ 15.3 µM)	7.5 (≈ 15.3 µM)	7.5 (≈ 15.3 µM)	10 (≈ 20.4 µM)			
CCc1cc(Nc2cc(=O)n(CCOC)c(=O)[nH]2)ccc1C	2.5 (≈ 8.24 µM)	5 (≈ 16.5 µM)	5 (≈ 16.5 µM)	2.5 (≈ 8.24 µM)	2.5 (≈ 8.24 µM)	2.5 (≈ 8.24 µM)	6.9	< 1.25	127
CCc1cc(Nc2cc(=O)n(CCCC(C)=O)c(=O)[nH]2)ccc1C	2.5 (≈ 7.59 µM)	5 (≈ 15.2 µM)	5 (≈ 15.2 µM)	5 (≈ 15.2 µM)	2.5 (≈ 7.59 µM)				
CCc1cc(Nc2cc(=O)n(CCCCNCCO)c(=O)[nH]2)ccc1C		> 20		> 20	> 20	> 20		> 20	28
CCc1cc(Nc2cc(=O)n(CCCCCCCCCCO)c(=O)[nH]2)ccc1C		> 20		> 20	> 20	> 20		< 1.25	51
CCc1cc(Nc2cc(=O)n(C/C=C/CO)c(=O)[nH]2)ccc1C	2.5 (≈ 7.93 µM)	5 (≈ 15.9 µM)	5 (≈ 15.9 µM)	2.5 (≈ 7.93 µM)	5 (≈ 15.9 µM)	10 (≈ 31.7 µM)	4.8	1.25 (≈ 3.96 µM)	
CCc1cc(Nc2cc(=O)n(CCCCNC(=O)CCl)c(=O)[nH]2)ccc1C	5 (≈ 12.7 µM)	5 (≈ 12.7 µM)	10 (≈ 25.5 µM)	10 (≈ 25.5 µM)	5 (≈ 12.7 µM)				
CCc1cc(Nc2cc(=O)n(CCCCCOC(C)=O)c(=O)[nH]2)ccc1C	3.75 (≈ 10 µM)	5 (≈ 13.4 µM)	2.5 (≈ 6.69 µM)	3.75 (≈ 10 µM)	7.5 (≈ 20.1 µM)	5 (≈ 13.4 µM)		0.625 (≈ 1.67 µM)	68
CCc1cc(Nc2cc(=O)n(CCOC(C)=O)c(=O)[nH]2)ccc1C	5 (≈ 15.1 µM)	5 (≈ 15.1 µM)	5 (≈ 15.1 µM)	5 (≈ 15.1 µM)	3.75 (≈ 11.3 µM)	5 (≈ 15.1 µM)		1.25 (≈ 3.77 µM)	120
CCOC(=O)CCCCn1c(=O)cc(Nc2ccc(C)c(CC)c2)[nH]c1=O	2.5 (≈ 6.69 µM)	5 (≈ 13.4 µM)	> 20	< 1.25			>12.2		
CCOC(=O)CCCn1c(=O)cc(Nc2ccc(C)c(CC)c2)[nH]c1=O	5 (≈ 13.9 µM)	5 (≈ 13.9 µM)	5 (≈ 13.9 µM)				10		
CCc1cc(Nc2cc(=O)n(CCCCN(CCO)CCO)c(=O)[nH]2)ccc1C		> 20		> 20	> 20	> 20		> 20	21
CCc1cc(Nc2cc(=O)n(CCCC(=O)O)c(=O)[nH]2)ccc1C	20 (≈ 60.4 µM)	> 20	> 20	20 (≈ 60.4 µM)		20 (≈ 60.4 µM)			
CCc1cc(Nc2cc(=O)n(CCCCC#N)c(=O)[nH]2)ccc1C	5 (≈ 15.3 µM)	2.5 (≈ 7.66 µM)	5 (≈ 15.3 µM)	5 (≈ 15.3 µM)		5 (≈ 15.3 µM)	6		
CCc1cc(Nc2cc(=O)n(CCCCCCCCCO)c(=O)[nH]2)ccc1C	2.5 (≈ 6.45 µM)	2.5 (≈ 6.45 µM)	20 (≈ 51.6 µM)	2.5 (≈ 6.45 µM)	2.5 (≈ 6.45 µM)	20 (≈ 51.6 µM)	>32	< 1.25	87

SMILES	MIC (Enterococcus faecium [1]) [µg/mL]	MIC (Enterococcus faecalis) [µg/mL]	MIC (Staphylococcus aureus [2]) [µg/mL]	MIC (Enterococcus faecium [3]) [µg/mL]	MIC (Staphylococcus aureus [4]) [µg/mL]	MIC (Staphylococcus aureus [5]) [µg/mL]	MIC+/MIC- (Staphylococcus aureus [6])	MIC (Bacillus subtilis) [µg/mL]	Ki [7] [nM]
CCc1cc(Nc2cc(=O)n(CCCCCCO)c(=O)[nH]2)ccc1C		2.5 (≈ 7.24 µM)	5 (≈ 14.5 µM)	5 (≈ 14.5 µM)		5 (≈ 14.5 µM)	8.7		
CCc1cc(Nc2cc(=O)n(CCCOC)c(=O)[nH]2)ccc1C	2.5 (≈ 7.88 µM)	5 (≈ 15.8 µM)	2.5 (≈ 7.88 µM)	2.5 (≈ 7.88 µM)	2.5 (≈ 7.88 µM)	2.5 (≈ 7.88 µM)	4.9	< 1.25	120
CCc1cc(Nc2cc(=O)n(CCCCOC(=O)N3CCOCC3)c(=O)[nH]2)ccc1C	5 (≈ 11.6 µM)	5 (≈ 11.6 µM)	10 (≈ 23.2 µM)	5 (≈ 11.6 µM)	5 (≈ 11.6 µM)				
CCc1cc(Nc2cc(=O)n(CCCCCO)c(=O)[nH]2)ccc1C	2.5 (≈ 7.54 µM)	2.5 (≈ 7.54 µM)	5 (≈ 15.1 µM)	2.5 (≈ 7.54 µM)	2.5 (≈ 7.54 µM)	5 (≈ 15.1 µM)	11.6	< 1.25	43
CCc1cc(Nc2cc(=O)n(CCCCOC)c(=O)[nH]2)ccc1C	2.5 (≈ 7.54 µM)	5 (≈ 15.1 µM)	5 (≈ 15.1 µM)	2.5 (≈ 7.54 µM)	5 (≈ 15.1 µM)	5 (≈ 15.1 µM)	7.4	< 1.25	
CCc1cc(Nc2cc(=O)n(CCCCN)c(=O)[nH]2)ccc1C.Cl		> 20	> 20	> 20	10	20		20	
CCc1cc(Nc2cc(=O)n(CCCCCN3CCc4c([nH]c5ccc(OC)cc45)C3)c(=O)[nH]2)ccc1C	5 (≈ 9.7 µM)	> 20	10 (≈ 19.4 µM)	20 (≈ 38.8 µM)	10 (≈ 19.4 µM)				
CCc1cc(Nc2cc(=O)n(CCCCNC(=O)C3CC3)c(=O)[nH]2)ccc1C	5 (≈ 13 µM)	5 (≈ 13 µM)	20 (≈ 52 µM)		5 (≈ 13 µM)		14.9		
CCc1cc(Nc2cc(=O)n(CCCCNS(=O)(=O)c3ccc(C)cc3)c(=O)[nH]2)ccc1C	5 (≈ 10.6 µM)	5 (≈ 10.6 µM)	> 20	5 (≈ 10.6 µM)	5 (≈ 10.6 µM)	5 (≈ 10.6 µM)		5 (≈ 10.6 µM)	230
CCc1cc(Nc2cc(=O)n(CCCCCCCCO)c(=O)[nH]2)ccc1C	2.5 (≈ 6.69 µM)			2.5 (≈ 6.69 µM)			21.3		
CCc1cc(Nc2cc(=O)n(CC#CCO)c(=O)[nH]2)ccc1C	10 (≈ 31.9 µM)	10 (≈ 31.9 µM)	10 (≈ 31.9 µM)	10 (≈ 31.9 µM)		10 (≈ 31.9 µM)			
CCc1cc(Nc2cc(=O)n(CCCC(O)CO)c(=O)[nH]2)ccc1C (configuration not stated)	10 (≈ 28.8 µM)	20 (≈ 57.6 µM)	> 20	20 (≈ 57.6 µM)	20 (≈ 57.6 µM)				
CCc1cc(Nc2cc(=O)n(CCCOC(C)=O)c(=O)[nH]2)ccc1C	3.75 (≈ 10.9 µM)	5 (≈ 14.5 µM)	5 (≈ 14.5 µM)	5 (≈ 14.5 µM)	2.5 (≈ 7.24 µM)	3.75 (≈ 10.9 µM)		0.625 (≈ 1.81 µM)	120
CCc1cc(Nc2cc(=O)n(CCCCOC(C)=O)c(=O)[nH]2)ccc1C	5 (≈ 13.9 µM)	5 (≈ 13.9 µM)	5 (≈ 13.9 µM)	5 (≈ 13.9 µM)					
CCc1cc(Nc2cc(=O)n(CCOCCOCCO)c(=O)[nH]2)ccc1C	5 (≈ 13.2 µM)	10 (≈ 26.5 µM)	> 20	10 (≈ 26.5 µM)	10 (≈ 26.5 µM)				
O=C(O)c1cn(C2CC2)c2cc(N3CCNCC3)c(F)cc2c1=O [CIPROFLOXACIN]	20 (≈ 60.4 µM)		> 20	5 (≈ 15.1 µM)	0.078 (≈ 0.235 µM)	0.156 (≈ 0.471 µM)		0.078 (≈ 0.235 µM)	
CCc1cc(Nc2cc(=O)n(CCO)c(=O)[nH]2)ccc1C	5 (≈ 17.3 µM)	10 (≈ 34.6 µM)	10 (≈ 34.6 µM)	5 (≈ 17.3 µM)	5 (≈ 17.3 µM)	5 (≈ 17.3 µM)		< 1.25	
CCc1cc(Nc2cc(=O)n(CCN3CCN(C(=O)c4ccccc4)CC3)c(=O)[nH]2)ccc1C	5 (≈ 10.8 µM)	10 (≈ 21.7 µM)	10 (≈ 21.7 µM)	5 (≈ 10.8 µM)	10 (≈ 21.7 µM)				
